Experimental findings from ChEMBL document CHEMBL1926594, “Molecular modeling studies, synthesis, configurational stability and biological activity of 8-chloro-2,3,5,6-tetrahydro-3,6-dimethyl-pyrrolo[1,2,3-de]-1,2,4-benzothiadiazine 1,1-dioxide” (Bioorg Med Chem, 2011) are described below.

One series deals with DIV7-10. Kind of series: Positive allosteric modulation activity at AMPA receptor in Sprague-Dawley rat cortical neuronal DIV7-10 cells assessed as increase in kainate induced currents at 100 uM by patch clamp electrophysiological method. Type of series: cell-based. An outline of the steps: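 Cortical neurons from newborn Sprague–Dawley rats: trypsin-dispersed, plated on poly-L-lysine and switched to BME/Neurobasal with B27 after 24 h, with 1 µM Ara-C added at DIV5. Whole-cell voltage-clamp at room temperature on DIV7-10 cells. Kainate-evoked currents recorded with co-application of epimeric mixture at 100 µM. Potentiation given as mean ± SE, n = 4.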

Series [1] can be described thus: Configurational stability of compound in water-acetonitrile assessed as forward rate epimerization at 5 degC by dynamic HPLC analysis. Format: physicochemical. To be noted: buffer. Put shortly:
(§1)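 Dynamic HPLC on the (3*,6R) epimeric mixture: isocratic Chiralcel OD-R column, water/acetonitrile 50:50 (v/v), run at temperatures of 5-37 °C. Sample at 100 μg/mL final, 20 μL injected, UV detection at 254 nm. Interconversion rate constants obtained from elution profiles by integration of the interconverting peak areas.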

Series [2] can be described thus: Configurational stability of compound in water-acetonitrile assessed as forward rate epimerization at 25 degC by dynamic HPLC analysis. Format: physicochemical. To be noted: buffer. An outline of the steps:
as §1

A short description of series [3]: Configurational stability of compound in water-acetonitrile assessed as forward rate epimerization at 37 degC by dynamic HPLC analysis. To be noted: buffer. Format: physicochemical. Put shortly:
as §1

Series [4] can be described thus: Configurational stability of compound in water-acetonitrile assessed as backward rate epimerization at 5 degC by dynamic HPLC analysis. Type of series: physicochemical. To be noted: buffer. Put shortly:
as §1

Series [5] in a line: Configurational stability of compound in water-acetonitrile assessed as backward rate epimerization at 25 degC by dynamic HPLC analysis. Format: physicochemical. To be noted: buffer. An outline of the steps: as §1
Series [6] can be described thus: Configurational stability of compound in water-acetonitrile assessed as backward rate epimerization at 37 degC by dynamic HPLC analysis. Format: physicochemical. To be noted: buffer. An outline of the steps:
as §1

The nature of series [7]: Configurational stability of compound in water-acetonitrile assessed as forward equilibrium rate epimerization at 5 degC by dynamic HPLC analysis. Format: physicochemical. To be noted: buffer. Put shortly: as §1
Series [8] in a line: Configurational stability of compound in water-acetonitrile assessed as forward equilibrium rate epimerization at 25 degC by dynamic HPLC analysis. Type of series: physicochemical. To be noted: buffer. Put shortly: as §1
Series [9] is described as follows: Configurational stability of compound in water-acetonitrile assessed as forward equilibrium rate epimerization at 37 degC by dynamic HPLC analysis. Format: physicochemical. To be noted: buffer. Put shortly:
as §1

The nature of series [10]: Configurational stability of compound in water-acetonitrile assessed as forward rate equilibrium epimerization at pH 2.2 using C-8 column by stopped flow bidimensional recycling HPLC. Type of series: physicochemical. To be noted: buffer. An outline of the steps:
(§2)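 Stopped-flow bidimensional recycling HPLC on the (3*,6R) epimeric mixture. Epimers separated on Chiralcel OD-R at 0 °C with water/acetonitrile 50:50 (v/v). One epimer is trapped on a Supelcosil LC-8 (C8) reactor column and epimerizes at 37.5 °C in chloroacetate buffer pH 2.20 or phosphate buffer pH 7.00 (ionic strength 0.01). Column recooled to 0 °C, epimers re-separated, n = 4. Rate constants from first-order reversible kinetics.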

Series [11] can be described thus: Configurational stability of compound in water-acetonitrile assessed as forward rate equilibrium epimerization at pH 7 using C-8 column by stopped flow bidimensional recycling HPLC. To be noted: buffer. Format: physicochemical. An outline of the steps: as §2
Series [12] in a line: Configurational stability of compound in water-acetonitrile assessed as backward rate equilibrium epimerization at pH 2.2 using C-8 column by stopped flow bidimensional recycling HPLC. Format: physicochemical. To be noted: buffer. An outline of the steps: as §2
A short description of series [13]: Configurational stability of compound in water-acetonitrile assessed as backward rate equilibrium epimerization at pH 7 using C-8 column by stopped flow bidimensional recycling HPLC. To be noted: buffer. Format: physicochemical. An outline of the steps: as §2
The nature of series [14]: Configurational stability of compound in water-acetonitrile assessed as forward rate epimerization at pH 2.2 using C-8 column by stopped flow bidimensional recycling HPLC. Type of series: physicochemical. To be noted: buffer. An outline of the steps: as §2
A short description of series [15]: Configurational stability of compound in water-acetonitrile assessed as forward rate epimerization at pH 7 using C-8 column by stopped flow bidimensional recycling HPLC. Format: physicochemical. To be noted: buffer. Put shortly:
as §2

The nature of series [16]: Configurational stability of compound in water-acetonitrile assessed as backward rate epimerization at pH 2.2 using C-8 column by stopped flow bidimensional recycling HPLC. To be noted: buffer. Type of series: physicochemical. An outline of the steps: as §2
Series [17] is described as follows: Configurational stability of compound in water-acetonitrile assessed as backward rate epimerization at pH 7 using C-8 column by stopped flow bidimensional recycling HPLC. Type of series: physicochemical. To be noted: buffer. Put shortly:
as §2

Series [18] in a line: Configurational stability of compound in water-acetonitrile assessed as forward rate equilibrium epimerization at pH 2.2 using IAM column by stopped flow bidimensional recycling HPLC. To be noted: artificial membrane. Type of series: physicochemical. Put shortly:
(§3)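 sf-BD-rHPLC with an IAM-based reactor column. (3*,6R) epimers separated on Chiralcel OD-R at 0 °C using water/acetonitrile 50:50 (v/v). Trapped epimer interconverts at 37.5 °C in chloroacetate buffer pH 2.20 or phosphate buffer pH 7.00 (ionic strength 0.01), then is re-separated at 0 °C, n = 4. Forward, backward and equilibrium rate constants derived from peak areas.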

Series [19] in a line: Configurational stability of compound in water-acetonitrile assessed as forward rate equilibrium epimerization at pH 7 using IAM column by stopped flow bidimensional recycling HPLC. To be noted: artificial membrane. Type of series: physicochemical. Put shortly: as §3
The nature of series [20]: Configurational stability of compound in water-acetonitrile assessed as backward rate equilibrium epimerization at pH 2.2 using IAM column by stopped flow bidimensional recycling HPLC. To be noted: artificial membrane. Format: physicochemical. Put shortly:
as §3

Series [21] is described as follows: Configurational stability of compound in water-acetonitrile assessed as backward rate equilibrium epimerization at pH 7 using IAM column by stopped flow bidimensional recycling HPLC. To be noted: artificial membrane. Format: physicochemical. Put shortly:
as §3

Series [22] can be described thus: Configurational stability of compound in water-acetonitrile assessed as forward rate epimerization at pH 2.2 using IAM column by stopped flow bidimensional recycling HPLC. Type of series: physicochemical. To be noted: artificial membrane. Put shortly: as §3
A short description of series [23]: Configurational stability of compound in water-acetonitrile assessed as forward rate epimerization at pH 7 using IAM column by stopped flow bidimensional recycling HPLC. Type of series: physicochemical. To be noted: artificial membrane. Put shortly: as §3
Series [24] in a line: Configurational stability of compound in water-acetonitrile assessed as backward rate epimerization at pH 2.2 using IAM column by stopped flow bidimensional recycling HPLC. Format: physicochemical. To be noted: artificial membrane. An outline of the steps: as §3
Series [25] is described as follows: Configurational stability of compound in water-acetonitrile assessed as backward rate epimerization at pH 7 using IAM column by stopped flow bidimensional recycling HPLC. Format: physicochemical. To be noted: artificial membrane. Put shortly: as §3
Series [26] in a line: Configurational stability of compound assessed as half life using C-8 column by stopped flow bidimensional recycling HPLC. Type of series: physicochemical. To be noted: C-8 column (stationary phase). An outline of the steps:
as §2

Series [27] is described as follows: Configurational stability of compound assessed as half life using IAM column by stopped flow bidimensional recycling HPLC. Type of series: physicochemical. To be noted: IAM column (stationary phase). An outline of the steps:
as §3

The nature of series [28]: Chemical stability of compound assessed as compound hydrolysis at pH 2.2 at 37.5 degC after 90 mins. To be noted: buffer, pH 2.2, 1.5 h. Type of series: physicochemical. An outline of the steps: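 (3*,6R) epimeric mixture held on reactor column in chloroacetate buffer (ionic strength 0.01, pH 2.20) at 37.5 °C for up to 90 min. Hydrolysis checked by the sf-BD-rHPLC method: Chiralcel OD-R separative column at 0 °C, water/acetonitrile 50:50 (v/v) eluent.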

With `CC1NS(=O)(=O)c2cc(Cl)cc3c2N1C[C@H]3C` (mixture of isomers), in the series on DIV7-10, the Activity was determined as 250%.

As for `CC1NS(=O)(=O)c2cc(Cl)cc3c2N1C[C@@H]3C` (mixture of isomers), the K in [1] stood at 0.17 ×10⁻⁴ /s; in series [2] it was 1.11 ×10⁻⁴ /s; in series [3] it was 1.28 ×10⁻⁴ /s; in series [4], 0.06 ×10⁻⁴ /s; in series [5], 0.76 ×10⁻⁴ /s; in series [6] it was 0.71 ×10⁻⁴ /s. In addition, the K amounted to 0.23 ×10⁻⁴ /s in [7]; 1.87 ×10⁻⁴ /s in series [8]; 1.99 ×10⁻⁴ /s in [9]; 6.68 ×10⁻⁴ /s in [10]; 5.9 ×10⁻⁴ /s in series [11]; 6.52 ×10⁻⁴ /s in [12]. Further, the K in series [13] was found to be 7.77 ×10⁻⁴ /s; in series [14], 4.61 ×10⁻⁴ /s; in [15], 4.49 ×10⁻⁴ /s; in series [16], 2.26 ×10⁻⁴ /s; in series [17] it was 2.34 ×10⁻⁴ /s; in series [18], 10.7 ×10⁻⁴ /s. Also, the K in series [19] was 7.2 ×10⁻⁴ /s; in series [20], 9.63 ×10⁻⁴ /s; in [21] it was 8.93 ×10⁻⁴ /s; in series [22], 6.68 ×10⁻⁴ /s; in series [23] it was 5.3 ×10⁻⁴ /s; in [24], 3.48 ×10⁻⁴ /s. Moreover, the K in [25] amounted to 2.75 ×10⁻⁴ /s. The half-life in [26] and in [27] was 10 min in each case. Moreover, the Activity in the series on DIV7-10 is 112%.

With `CC1CN2c3c1cc(Cl)cc3S(=O)(=O)NC2C` (stereo not given), in series [28], the Stability entry is “Stable”.
